Measurements reported in ChEMBL document CHEMBL1649427, “Inactivation of the glycoside hydrolase NagZ attenuates antipseudomonal beta-lactam resistance in Pseudomonas aeruginosa” (Antimicrob Agents Chemother, 2009).
Values after ≈ are worked out from the molar mass of the structure shown.

What was measured:
Pseudomonas aeruginosa [1] = assay: Antimicrobial activity against Pseudomonas aeruginosa PAO1 harboring deltaampD::lox deltaampDh2::lox delta ampDh3::lox and plasmid pUCP27 after 18 hrs by Etest; type: functional; settings: PAO1, 18 h
Summary of the method: (§1)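 Etest strips on Mueller-Hinton agar supplemented with 75 μg/ml tetracycline to maintain the vector or complementation plasmid, run per the manufacturer's recommendations; triplicate determinations.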

Pseudomonas aeruginosa [2] = assay: Antimicrobial activity against ampDh2 gene-deficient Pseudomonas aeruginosa PAO1 using 30 ug/disk by agar diffusion method; type: functional
Summary of the method: (§2)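 Cultures grown in Mueller-Hinton broth at 37°C to OD600 ~0.5, pelleted, resuspended in 2 ml broth and streaked on Mueller-Hinton agar. Inhibition zone diameter measured after overnight incubation at 37°C. Triplicate determinations.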

Pseudomonas aeruginosa [3] = assay: Antimicrobial activity against ampDh2 and ampDh3 gene-deficient Pseudomonas aeruginosa PAO1 after 18 hrs by broth microdilution method; type: functional; settings: PAO1, 18 h
Summary of the method: (§3)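 Wells are then inoculated with 100 μl culture and incubated 18 h at 37°C. The MIC is the lowest concentration with no growth. Triplicate determinations.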

Pseudomonas aeruginosa [4] = assay: Ratio of MIC for Pseudomonas aeruginosa PAO1 harboring deltaampD::lox deltaampDh2::lox deltaampDh3::lox to MIC for Pseudomonas aeruginosa PAO1 harboring deltaampD::lox deltaampDh2::lox deltaampDh3::lox deltanagZ::Gm
Pseudomonas aeruginosa [5] = assay: Antimicrobial activity against ampDDh2 gene-deficient Pseudomonas aeruginosa PAO1 after 18 hrs by broth microdilution method in presence of 0.5 mM nagZ inhibitor EtBuPUG; type: functional; settings: PAO1, 18 h; summary of the method: as §3
Pseudomonas aeruginosa [6] = assay: Antimicrobial activity against ampDDh2 and ampDh3 gene-deficient Pseudomonas aeruginosa PAO1 after 18 hrs using […] by agar diffusion method in presence of 0.5 mM nagZ inhibitor EtBuPUG; type: functional; summary of the method: as §2
Pseudomonas aeruginosa [7] = assay: Antimicrobial activity against nagZ gene-deficient Pseudomonas aeruginosa PAO1 after 18 hrs by broth microdilution method; type: functional; settings: PAO1, 18 h
Summary of the method: (§4)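 CLSI broth microdilution in cation-adjusted Mueller-Hinton medium with serial β-lactam dilutions. Each well holds 200 μl broth inoculated with ~10⁴ cells from starter cultures at OD600 ~0.5. Plates shaken at 37°C for 18 h. The MIC is read as the lowest antibiotic concentration showing no growth. Triplicate determinations.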

Pseudomonas aeruginosa [8] = assay: Antimicrobial activity against ampDh2 gene-deficient Pseudomonas aeruginosa PAO1 after 18 hrs by broth microdilution method in presence of 0.5 mM nagZ inhibitor EtBuPUG; type: functional; settings: PAO1, 18 h; summary of the method: as §3
Pseudomonas aeruginosa [9] = assay: Antimicrobial activity against ampD gene-deficient Pseudomonas aeruginosa PAO1 after 18 hrs by broth microdilution method in presence of 0.5 mM nagZ inhibitor EtBuPUG; type: functional; settings: PAO1, 18 h; summary of the method: as §3
Pseudomonas aeruginosa [10] = assay: Antimicrobial activity against Pseudomonas aeruginosa PAO1 harboring deltaampD::lox deltaampDh2::lox deltaampDh3::lox deltanagZ::Gm after 18 hrs by Etest; type: functional; settings: PAO1, 18 h
Summary of the method: (§5)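 Etest strips on Mueller-Hinton agar plates, run per the manufacturer's recommendations; MICs determined in triplicate.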

Pseudomonas aeruginosa [11] = assay: Antimicrobial activity against ampDDh3 gene-deficient Pseudomonas aeruginosa PAO1 after 18 hrs by broth microdilution method in presence; type: functional; settings: PAO1, 18 h; summary of the method: as §3
Pseudomonas aeruginosa [12] = assay: Ratio of MIC for ampDh2 gene-deficient Pseudomonas aeruginosa PAO1 after 18 hrs by broth microdilution method in presence of 0.5 mM nagZ inhibitor EtBuPUG to MIC for ampDh2 gene-deficient Pseudomonas aeruginosa PAO1 in absence of nagZ inhibitor EtBuPUG; type: functional
Summary of the method: (§6)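 Broth microdilution in Mueller-Hinton broth. Serial β-lactam dilutions in 80 μl broth, plus 20 μl EtBuPUG (5 mM stock in H₂O) or 20 μl H₂O, then 100 μl culture grown to OD600 ~0.5. Plates incubated at 37°C for 18 h. MIC read as the antibiotic concentration in wells with no growth, with and without inhibitor. Triplicate.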

Pseudomonas aeruginosa [13] = assay: Antimicrobial activity against ampDh2 gene-deficient Pseudomonas aeruginosa PAO1 using 30 ug/disk by agar diffusion method in presence of 0.5 mM nagZ inhibitor EtBuPUG; type: functional
Summary of the method: (§7)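 Cultures grown in Mueller-Hinton broth at 37°C to OD600 ~0.5, pelleted, resuspended in 2 ml broth and streaked on Mueller-Hinton agar. […] Inhibition zone diameter measured after overnight incubation at 37°C. Triplicate determinations.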

Pseudomonas aeruginosa [14] = assay: Ratio of MIC for ampDh3 gene-deficient Pseudomonas aeruginosa PAO1 after 18 hrs by broth microdilution method presence of 0.5 mM nagZ inhibitor EtBuPUG to MIC for ampDh3 gene-deficient Pseudomonas aeruginosa PAO1 in absence of nagZ inhibitor EtBuPUG; type: functional; summary of the method: as §6
Pseudomonas aeruginosa [15] = assay: Antimicrobial activity against Pseudomonas aeruginosa PAO1 after 18 hrs by using 30 ug/disk by agar diffusion method in presence of 0.5 mM nagZ inhibitor EtBuPUG; type: functional; summary of the method: as §7
Pseudomonas aeruginosa [16] = assay: Antimicrobial activity against ampDDh2 and ampDh3 gene-deficient Pseudomonas aeruginosa PAO1 after 18 hrs by broth microdilution method in presence of 0.5 mM nagZ inhibitor EtBuPUG; type: functional; settings: PAO1, 18 h; summary of the method: as §3
Pseudomonas aeruginosa [17] = assay: Antimicrobial activity against ampDh2 gene-deficient Pseudomonas aeruginosa PAO1 after 18 hrs by broth microdilution method in absence of EtBuPUG; settings: PAO1, 18 h
Pseudomonas aeruginosa [18] = assay: Antimicrobial activity against ampDh2 and ampDh3 gene-deficient Pseudomonas aeruginosa PAO1 after 18 hrs by broth microdilution method in presence of 0.5 mM nagZ inhibitor EtBuPUG; type: functional; settings: PAO1, 18 h; summary of the method: as §3
Pseudomonas aeruginosa [19] = assay: Ratio of MIC for ampD gene-deficient Pseudomonas aeruginosa PAO1 after 18 hrs by broth microdilution method presence of 0.5 mM nagZ inhibitor EtBuPUG to MIC for […] gene-deficient Pseudomonas aeruginosa PAO1 in absence of nagZ inhibitor EtBuPUG; type: functional; summary of the method: as §6
Pseudomonas aeruginosa [20] = assay: Antimicrobial activity against Pseudomonas aeruginosa PAO1 harboring deltaampD::lox deltaampDh2::lox delta ampDh3::lox after 18 hrs by Etest; type: functional; settings: PAO1, 18 h; summary of the method: as §5
Pseudomonas aeruginosa [21] = assay: Antimicrobial activity against ampDDh2 and ampDh3 gene-deficient Pseudomonas aeruginosa PAO1 after 18 hrs using […] by agar diffusion method; type: functional; summary of the method: as §7
Pseudomonas aeruginosa [22] = assay: Antimicrobial activity against ampDDh2 gene-deficient Pseudomonas aeruginosa PAO1 after 18 hrs by broth microdilution method in presence; type: functional; settings: PAO1, 18 h; summary of the method: as §3
Pseudomonas aeruginosa [23] = assay: Antimicrobial activity against Pseudomonas aeruginosa PAO1 after 18 hrs by broth microdilution method; type: functional; settings: PAO1, 18 h; summary of the method: as §4
Pseudomonas aeruginosa [24] = assay: Antimicrobial activity against Pseudomonas aeruginosa PAO1 harboring deltaampD::lox deltaampDh2::lox delta ampDh3::lox and wild type nagZ gene after 18 hrs by Etest; type: functional; settings: PAO1, 18 h; summary of the method: as §1
Pseudomonas aeruginosa [25] = assay: Antimicrobial activity against Pseudomonas aeruginosa PAO1 after 18 hrs by using 30 ug/disk by agar diffusion method; type: functional; summary of the method: as §2
Pseudomonas aeruginosa [26] = assay: Antimicrobial activity against ampD gene-deficient Pseudomonas aeruginosa PAO1 after 18 hrs by broth microdilution method in absence of EtBuPUG; settings: PAO1, 18 h
Pseudomonas aeruginosa [27] = assay: Antimicrobial activity against ampDh3 gene-deficient Pseudomonas aeruginosa PAO1 after 18 hrs by broth microdilution method in presence of 0.5 mM nagZ inhibitor EtBuPUG; type: functional; settings: PAO1, 18 h; summary of the method: as §3
Pseudomonas aeruginosa [28] = assay: Antimicrobial activity against ampDh3 gene-deficient Pseudomonas aeruginosa PAO1 after 18 hrs by broth microdilution method in presence; type: functional; settings: PAO1, 18 h; summary of the method: as §3
Pseudomonas aeruginosa [29] = assay: Antimicrobial activity against Pseudomonas aeruginosa PAO1 after 18 hrs by broth microdilution method in presence of 0.5 mM nagZ inhibitor EtBuPUG; type: functional; settings: PAO1, 18 h; summary of the method: as §3
Pseudomonas aeruginosa [30] = assay: Antimicrobial activity against ampDDh3 gene-deficient Pseudomonas aeruginosa PAO1 after 18 hrs by broth microdilution method in presence of 0.5 mM nagZ inhibitor EtBuPUG; type: functional; settings: PAO1, 18 h; summary of the method: as §3
Pseudomonas aeruginosa [31] = assay: Antimicrobial activity against Pseudomonas aeruginosa PAO1 harboring deltaampD::lox deltaampDh2::lox deltaampDh3::lox after 18 hrs by broth microdilution method; type: functional; settings: PAO1, 18 h; summary of the method: as §4
Pseudomonas aeruginosa [32] = assay: Antimicrobial activity against Pseudomonas aeruginosa PAO1 harboring deltaampD::lox deltaampDh2::lox delta ampDh3::lox after 18 hrs by broth microdilution method; type: functional; settings: PAO1, 18 h; summary of the method: as §4
Pseudomonas aeruginosa [33] = assay: Antimicrobial activity against Pseudomonas aeruginosa PAO1 after 18 hrs by Etest; type: functional; settings: PAO1, 18 h
Summary of the method: (§8)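 Strains are P. aeruginosa PAO1 and its insertional nagZ-inactivated derivative. MICs were read from Etest strips on Mueller-Hinton agar, following the manufacturer's recommendations. Each determination was done in triplicate.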

Pseudomonas aeruginosa [34] = assay: Antimicrobial activity against nagZ gene-deficient Pseudomonas aeruginosa PAO1 after 18 hrs by Etest; type: functional; settings: PAO1, 18 h; summary of the method: as §8
Pseudomonas aeruginosa [35] = assay: Antimicrobial activity against Pseudomonas aeruginosa PAO1 harboring deltaampD::lox deltaampDh2::lox delta ampDh3::lox after 18 hrs by Etest in presence of beta-lactamase inhibitor Tazobactam; type: functional; settings: PAO1, 18 h
Pseudomonas aeruginosa [36] = assay: Ratio of MIC for Pseudomonas aeruginosa PAO1 harboring deltaampD::lox deltaampDh2::lox deltaampDh3::lox deltanagZ::Gm in presence of beta-lactamase inhibitor Tazobactam to MIC for nagZ gene-deficient Pseudomonas aeruginosa PAO1 in presence of beta-lactamase inhibitor Tazobactam; type: functional
Pseudomonas aeruginosa [37] = assay: Antimicrobial activity against Pseudomonas aeruginosa PAO1 harboring deltaampD::lox deltaampDh2::lox deltaampDh3::lox deltanagZ::Gm after 18 hrs by Etest in presence of beta-lactamase inhibitor Tazobactam; type: functional; settings: PAO1, 18 h
Pseudomonas aeruginosa [38] = assay: Antimicrobial activity against nagZ gene-deficient Pseudomonas aeruginosa PAO1 after 18 hrs by Etest in presence of beta-lactamase inhibitor Tazobactam; type: functional; settings: PAO1, 18 h; summary of the method: as §8
Pseudomonas aeruginosa [39] = assay: Antimicrobial activity against Pseudomonas aeruginosa PAO1 after 18 hrs by Etest in presence of beta-lactamase inhibitor Tazobactam; type: functional; settings: PAO1, 18 h; summary of the method: as §8

## CC(C)(O/N=C(\C(=O)N[C@@H]1C(=O)N2C(C(=O)[O-])=C(C[n+]3ccccc3)CS[C@H]12)c1csc(N)n1)C(=O)O [CEFTAZIDIME]
Pseudomonas aeruginosa [1]
  MIC: 12 µg/mL (≈ 22 µM)
Pseudomonas aeruginosa [2]
  inhibition zone (IZ): 10.1 mm
Pseudomonas aeruginosa [3]
  MIC: 0.75 µg/mL (≈ 1.37 µM)
Pseudomonas aeruginosa [4]
  Ratio: 4
Pseudomonas aeruginosa [5]
  MIC: 6 µg/mL
Pseudomonas aeruginosa [6]
  inhibition zone (IZ): 9.5 mm
Pseudomonas aeruginosa [7]
  MIC: 0.5 µg/mL (≈ 0.915 µM)
Pseudomonas aeruginosa [8]
  MIC: 0.19 µg/mL
Pseudomonas aeruginosa [9]
  MIC: 4 µg/mL
Pseudomonas aeruginosa [10]
  MIC: 12 µg/mL (≈ 22 µM)
Pseudomonas aeruginosa [11]
  MIC: 48 µg/mL (≈ 87.8 µM)
Pseudomonas aeruginosa [12]
  Ratio: 4
Pseudomonas aeruginosa [13]
  inhibition zone (IZ): 12.3 mm
Pseudomonas aeruginosa [14]
  Ratio: 2
Pseudomonas aeruginosa [15]
  inhibition zone (IZ): 13.1 mm
Pseudomonas aeruginosa [16]
  MIC: 48 µg/mL
Pseudomonas aeruginosa [17]
  MIC: 0.75 µg/mL (≈ 1.37 µM)
Pseudomonas aeruginosa [18]
  MIC: 0.75 µg/mL
Pseudomonas aeruginosa [19]
  Ratio: 2
Pseudomonas aeruginosa [20]
  MIC: 48 µg/mL (≈ 87.8 µM)
Pseudomonas aeruginosa [21]
  inhibition zone (IZ): 9.2 mm
Pseudomonas aeruginosa [22]
  MIC: 12 µg/mL (≈ 22 µM)
Pseudomonas aeruginosa [23]
  MIC: 1 µg/mL (≈ 1.83 µM)
Pseudomonas aeruginosa [24]
  MIC: 48 µg/mL (≈ 87.8 µM)
Pseudomonas aeruginosa [25]
  inhibition zone (IZ): 11.4 mm
Pseudomonas aeruginosa [26]
  MIC: 8 µg/mL (≈ 14.6 µM)
Pseudomonas aeruginosa [27]
  MIC: 0.5 µg/mL
Pseudomonas aeruginosa [28]
  MIC: 1 µg/mL (≈ 1.83 µM)
Pseudomonas aeruginosa [29]
  MIC: 0.5 µg/mL
Pseudomonas aeruginosa [30]
  MIC: 48 µg/mL

## O=C(O)c1cn(C2CC2)c2cc(N3CCNCC3)c(F)cc2c1=O [CIPROFLOXACIN]
Pseudomonas aeruginosa [31]
  MIC: 0.2 µg/mL (≈ 0.604 µM)
Pseudomonas aeruginosa [7]
  MIC: 0.2 µg/mL (≈ 0.604 µM)
Pseudomonas aeruginosa [23]
  MIC: 0.2 µg/mL (≈ 0.604 µM)
Pseudomonas aeruginosa [32]
  MIC: 0.2 µg/mL (≈ 0.604 µM)

## C[C@@H](O)[C@H]1C(=O)N2C(C(=O)O)=C(SCCNC=N)C[C@H]12 [IMIPENEM ANHYDROUS]
Pseudomonas aeruginosa [10]
  MIC: 1.5 µg/mL (≈ 5.01 µM)
Pseudomonas aeruginosa [33]
  MIC: 3 µg/mL (≈ 10 µM)
Pseudomonas aeruginosa [34]
  MIC: 2 µg/mL (≈ 6.68 µM)
Pseudomonas aeruginosa [20]
  MIC: 1.5 µg/mL (≈ 5.01 µM)

## CCN1CCN(C(=O)N[C@@H](C(=O)N[C@@H]2C(=O)N3[C@@H]2SC(C)(C)[C@@H]3C(=O)O)c2ccccc2)C(=O)C1=O [PIPERACILLIN]
Pseudomonas aeruginosa [35]
  MIC: ≥ 256 µg/mL
Pseudomonas aeruginosa [36]
  Ratio: 10
Pseudomonas aeruginosa [10]
  MIC: 24 µg/mL (≈ 46.4 µM)
Pseudomonas aeruginosa [33]
  MIC: 1 µg/mL (≈ 1.93 µM)
Pseudomonas aeruginosa [34]
  MIC: 1 µg/mL (≈ 1.93 µM)
Pseudomonas aeruginosa [37]
  MIC: 16 µg/mL
Pseudomonas aeruginosa [20]
  MIC: > 256 µg/mL
Pseudomonas aeruginosa [38]
  MIC: 1.5 µg/mL
Pseudomonas aeruginosa [39]
  MIC: 1 µg/mL
